A short description of assay [1]: Antiproliferative activity against human HBL100 cells after 48 hrs incubation by SRB assay. The class given is functional. As to conditions: HBL-100, 48 h. A digest of the protocol:
(§1)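 Cells kept in RPMI 1640 with 5% heat-inactivated FCS and 2 mM L-glutamine at 37 °C, 5% CO2. Plated at 10 000 (HBL-100, HeLa, SW1573), 15 000 (T-47D) or 20 000 (WiDr) cells/well. Dosing began day 1, in triplicate, over 1–100 range. DMSO stocks at 400× final top concentration; vehicle control 0.25% DMSO. Exposure 48 h, then TCA fixation 60 min at 4 °C. SRB read-out at 492 nm, background-corrected; GI50 from dose–response.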
Background: In SRB staining, fixed cells bind dye roughly in proportion to their protein.

For assay [2], the system named is HeLa. The assay can be described thus: Antiproliferative activity against human HeLa cells after 48 hrs incubation by SRB assay. The class given is functional. The gist of the method: as §1
The test system of assay [3] is SW1573. The assay can be described thus: Antiproliferative activity against human SW1573 cells after 48 hrs incubation by SRB assay. The class given is functional. As to conditions: SW1573, 48 h. A digest of the protocol:
as §1

For assay [4], the system named is T47D. As to the kind of experiment: Antiproliferative activity against human T47D cells after 48 hrs incubation by SRB assay. The class given is functional. A digest of the protocol:
as §1

Assay [5] concerns WiDr. As to the kind of experiment: Antiproliferative activity against human WiDr cells after 48 hrs incubation by SRB assay. Format: functional. The gist of the method: as §1
For assay [6], the target named is Casein kinase I isoform alpha (Homo sapiens) (UniProt P48729). The assay can be described thus: Inhibition of human Casein kinase 1 alpha 1 assessed as residual activity at 10 uM relative to control. The gist of the method:
(§2)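 KINOMEscan active-site-directed competition binding run against a 456-kinase panel (scanMAX), each compound at a single 10 µM concentration. Binding reported as percent of control, with DMSO set to 100%Ctrl and a positive control set to 0%Ctrl. Hit cut-off is 35%Ctrl.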

Assay [7] addresses T1, Casein kinase I isoform alpha-like (Homo sapiens) (UniProt Q8N752).
T1 sequence (whole entry): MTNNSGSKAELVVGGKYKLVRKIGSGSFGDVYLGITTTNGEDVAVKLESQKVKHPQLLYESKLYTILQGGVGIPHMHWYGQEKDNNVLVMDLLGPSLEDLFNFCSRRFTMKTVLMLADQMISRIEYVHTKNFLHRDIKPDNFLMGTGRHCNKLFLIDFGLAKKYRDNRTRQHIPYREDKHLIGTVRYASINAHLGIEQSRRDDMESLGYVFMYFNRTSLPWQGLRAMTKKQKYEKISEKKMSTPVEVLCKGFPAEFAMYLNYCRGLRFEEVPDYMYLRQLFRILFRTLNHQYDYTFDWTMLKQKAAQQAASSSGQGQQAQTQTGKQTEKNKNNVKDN
The assay can be described thus: Inhibition of human Casein kinase 1 alpha 1-like assessed as residual activity at 10 uM relative to control. The gist of the method:
as §2

The target of assay [8] is Casein kinase I isoform delta (Homo sapiens) (UniProt P48730). As to the kind of experiment: Inhibition of human Casein kinase 1 delta assessed as residual activity at 10 uM relative to control. A digest of the protocol:
as §2

In assay [9] the target is Casein kinase I isoform epsilon (Homo sapiens, UniProt P49674). The assay can be described thus: Inhibition of human Casein kinase 1 epsilon assessed as residual activity at 10 uM relative to control. The gist of the method:
as §2

Assay [10] deals with Casein kinase I isoform gamma-1 (Homo sapiens) (UniProt Q9HCP0). As to the kind of experiment: Inhibition of human Casein kinase 1 gamma 1 assessed as residual activity at 10 uM relative to control. A digest of the protocol: as §2
Chain of Casein kinase I isoform gamma-1 (Homo sapiens) (Q9HCP0 whole entry, looked up, canonical isoform): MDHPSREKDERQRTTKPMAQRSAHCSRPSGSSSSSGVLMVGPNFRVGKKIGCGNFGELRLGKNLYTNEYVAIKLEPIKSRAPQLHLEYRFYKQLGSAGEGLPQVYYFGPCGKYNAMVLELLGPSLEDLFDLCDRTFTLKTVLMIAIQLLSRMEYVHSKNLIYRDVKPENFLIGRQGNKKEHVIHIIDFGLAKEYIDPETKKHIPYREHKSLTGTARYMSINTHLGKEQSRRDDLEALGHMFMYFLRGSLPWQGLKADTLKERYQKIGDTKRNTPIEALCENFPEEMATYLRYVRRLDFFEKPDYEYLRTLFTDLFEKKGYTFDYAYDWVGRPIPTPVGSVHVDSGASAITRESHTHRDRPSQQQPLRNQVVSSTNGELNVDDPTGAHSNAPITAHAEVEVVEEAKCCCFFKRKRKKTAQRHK
For assay [11], the target named is Casein kinase I isoform gamma-2 (Homo sapiens) (UniProt P78368). The assay can be described thus: Inhibition of human Casein kinase 1 gamma 2 assessed as residual activity at 10 uM relative to control. The gist of the method:
as §2

Assay [12] addresses Casein kinase I isoform gamma-3 (Homo sapiens) (UniProt Q9Y6M4). As to the kind of experiment: Inhibition of human Casein kinase 1 gamma 3 assessed as residual activity at 10 uM relative to control. A digest of the protocol:
as §2

The target in assay [13] is Casein kinase II subunit alpha (Homo sapiens) (UniProt P68400). As to the kind of experiment: Inhibition of human Casein kinase 2 alpha 1 polypeptide assessed as residual activity at 10 uM relative to control. The gist of the method: as §2
Chain of Casein kinase II subunit alpha (Homo sapiens) (P68400 whole entry, looked up): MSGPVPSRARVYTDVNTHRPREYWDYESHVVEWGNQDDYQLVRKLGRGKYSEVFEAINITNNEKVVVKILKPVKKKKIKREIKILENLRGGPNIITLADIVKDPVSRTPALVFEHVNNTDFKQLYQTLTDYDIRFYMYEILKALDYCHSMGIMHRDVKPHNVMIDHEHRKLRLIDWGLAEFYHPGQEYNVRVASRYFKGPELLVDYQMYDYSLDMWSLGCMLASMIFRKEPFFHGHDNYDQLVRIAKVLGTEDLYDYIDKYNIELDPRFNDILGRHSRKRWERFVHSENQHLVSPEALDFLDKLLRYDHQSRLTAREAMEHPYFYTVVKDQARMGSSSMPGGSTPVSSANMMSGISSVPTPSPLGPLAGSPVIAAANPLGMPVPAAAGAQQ
For assay [14], the target named is Casein kinase II subunit alpha' (Homo sapiens) (UniProt P19784). The assay can be described thus: Inhibition of human Casein kinase 2 alpha prime polypeptide assessed as residual activity at 10 uM relative to control. A digest of the protocol:
as §2

Chain of Casein kinase I isoform gamma-3 (Homo sapiens) (Q9Y6M4 whole entry, looked up, canonical isoform): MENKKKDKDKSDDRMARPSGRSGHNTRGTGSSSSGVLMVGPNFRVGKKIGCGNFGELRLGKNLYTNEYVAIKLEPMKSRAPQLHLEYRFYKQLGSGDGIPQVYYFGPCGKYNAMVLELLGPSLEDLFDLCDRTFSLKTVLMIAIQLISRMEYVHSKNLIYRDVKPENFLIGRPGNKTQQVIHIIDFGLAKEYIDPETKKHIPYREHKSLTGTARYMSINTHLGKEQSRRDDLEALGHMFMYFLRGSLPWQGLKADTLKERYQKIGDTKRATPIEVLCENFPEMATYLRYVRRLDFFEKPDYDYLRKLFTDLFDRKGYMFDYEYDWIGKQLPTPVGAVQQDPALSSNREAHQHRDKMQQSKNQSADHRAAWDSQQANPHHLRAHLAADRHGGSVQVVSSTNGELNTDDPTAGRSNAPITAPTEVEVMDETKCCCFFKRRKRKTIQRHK
Chain of Casein kinase I isoform gamma-2 (Homo sapiens) (P78368 whole entry, looked up, canonical isoform): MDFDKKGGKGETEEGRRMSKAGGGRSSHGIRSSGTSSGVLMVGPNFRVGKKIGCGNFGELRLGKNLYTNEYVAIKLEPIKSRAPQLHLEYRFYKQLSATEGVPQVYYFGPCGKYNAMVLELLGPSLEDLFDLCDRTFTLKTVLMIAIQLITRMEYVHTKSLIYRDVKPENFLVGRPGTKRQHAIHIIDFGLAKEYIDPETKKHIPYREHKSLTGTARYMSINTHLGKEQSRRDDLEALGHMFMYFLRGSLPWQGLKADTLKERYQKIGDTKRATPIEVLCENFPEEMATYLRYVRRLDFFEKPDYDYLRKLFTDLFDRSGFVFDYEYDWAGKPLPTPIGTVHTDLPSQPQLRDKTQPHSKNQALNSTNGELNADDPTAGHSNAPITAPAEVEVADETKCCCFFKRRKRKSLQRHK
Chain of Casein kinase I isoform epsilon (P49674 whole entry, looked up, canonical isoform): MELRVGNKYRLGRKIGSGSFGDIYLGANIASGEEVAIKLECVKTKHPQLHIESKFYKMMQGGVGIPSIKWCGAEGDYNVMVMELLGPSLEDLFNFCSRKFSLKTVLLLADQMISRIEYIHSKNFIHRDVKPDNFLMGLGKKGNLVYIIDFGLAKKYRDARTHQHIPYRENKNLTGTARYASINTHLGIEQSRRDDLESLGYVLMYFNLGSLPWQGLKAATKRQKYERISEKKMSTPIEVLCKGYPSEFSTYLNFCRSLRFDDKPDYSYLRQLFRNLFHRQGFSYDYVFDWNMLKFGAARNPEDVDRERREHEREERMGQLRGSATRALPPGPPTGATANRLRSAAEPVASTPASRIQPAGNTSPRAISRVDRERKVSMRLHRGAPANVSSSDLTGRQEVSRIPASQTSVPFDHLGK
Chain of Casein kinase I isoform delta (Homo sapiens) (P48730 whole entry, looked up, canonical isoform): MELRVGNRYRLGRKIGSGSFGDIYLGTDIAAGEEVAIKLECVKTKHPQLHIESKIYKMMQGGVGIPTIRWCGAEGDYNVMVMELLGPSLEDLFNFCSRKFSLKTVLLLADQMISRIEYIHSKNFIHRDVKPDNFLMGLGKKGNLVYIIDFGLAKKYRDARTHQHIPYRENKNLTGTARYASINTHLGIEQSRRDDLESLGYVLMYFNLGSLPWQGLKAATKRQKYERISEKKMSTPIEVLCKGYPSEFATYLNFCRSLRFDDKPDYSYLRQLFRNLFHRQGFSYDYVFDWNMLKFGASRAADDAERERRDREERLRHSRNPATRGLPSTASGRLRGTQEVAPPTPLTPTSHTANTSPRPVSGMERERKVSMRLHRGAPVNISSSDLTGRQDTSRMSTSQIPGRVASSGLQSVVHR
Chain of Casein kinase I isoform alpha (Homo sapiens) (P48729 2-337 limits assumed): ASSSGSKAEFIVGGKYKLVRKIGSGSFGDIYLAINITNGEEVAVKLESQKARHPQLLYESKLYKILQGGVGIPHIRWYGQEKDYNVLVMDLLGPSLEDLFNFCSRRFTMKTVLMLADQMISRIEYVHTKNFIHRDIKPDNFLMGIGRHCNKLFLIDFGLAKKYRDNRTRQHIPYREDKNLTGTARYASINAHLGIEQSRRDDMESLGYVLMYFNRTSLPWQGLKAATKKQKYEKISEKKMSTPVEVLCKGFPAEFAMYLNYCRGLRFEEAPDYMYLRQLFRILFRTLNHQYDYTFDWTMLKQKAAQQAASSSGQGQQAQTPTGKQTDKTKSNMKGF
Chain of Casein kinase II subunit alpha' (Homo sapiens) (P19784 whole entry, looked up): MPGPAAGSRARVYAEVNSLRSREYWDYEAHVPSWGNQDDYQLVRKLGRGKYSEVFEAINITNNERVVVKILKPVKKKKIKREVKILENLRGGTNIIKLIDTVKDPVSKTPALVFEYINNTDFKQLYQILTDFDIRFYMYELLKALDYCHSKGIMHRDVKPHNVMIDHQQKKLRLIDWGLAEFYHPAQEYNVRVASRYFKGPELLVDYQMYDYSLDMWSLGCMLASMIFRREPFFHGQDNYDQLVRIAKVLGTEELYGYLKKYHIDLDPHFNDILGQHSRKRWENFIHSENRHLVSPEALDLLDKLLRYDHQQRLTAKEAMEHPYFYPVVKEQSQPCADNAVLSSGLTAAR

As usually defined, the GI50 is the concentration giving 50% growth inhibition. Regarding `CCCCCCCCC[C@@H](O)[C@@H](N)C(C)C`, the GI50 in assay [1] worked out at 14 µM; in assay [2], 20 µM; in [3] it was 17 µM; in [4] it was 17 µM; in assay [5], 11 µM.

Turning to `CCCCCCCCC[C@@H](O)[C@@H](N)C(C)CC` (single isomer, unassigned), the concentration for 50% growth inhibition (GI50) in [1] was determined as 13 µM; in assay [2], 20 µM; in [3], 13 µM; in [4], 14 µM; in assay [5] it was 2.3 µM.

As to `CCCCCCCCC[C@@H](O)[C@@H](N)CC(C)C`, the GI50 in assay [1] was 14 µM; in [2], 21 µM; in assay [3] it was 14 µM; in assay [4], 11 µM; in assay [5], 5.9 µM.

As for `CCCCCCCCCCCCCCC[C@@H](O)[C@@H](N)CO` [DIHYDROSPINGOSINE], the GI50 in [1] stood at 25 µM; in assay [2], 15 µM; in [3], 4.5 µM; in assay [4] it was 22 µM; in assay [5], 19 µM.

In the case of `CCCCCCCCC[C@@H](O)[C@@H](N)Cc1ccc(O)cc1`, the GI50 in assay [1] was 14 µM; in assay [2], 20 µM; in assay [3] it was 18 µM; in [4], 17 µM; in [5], 12 µM.

For `CCCCCCCCCCCCCCC[C@@H](O)[C@@H](N)Cc1ccccc1`, the GI50 in assay [1] was 2.9 µM; in assay [2], 1.3 µM; in assay [3], 2.1 µM; in assay [4] it was 1.8 µM; in assay [5], 2.3 µM.

For the molecule `CCCCCCCCCCCCCCC[C@@H](O)[C@@H](N)C(C)C`, the GI50 is 4.9 µM in assay [1]; 21 µM in [2]; 7.2 µM in [3]; 18 µM in assay [4]; 20 µM in [5].

Regarding `CCCCCCCCC[C@@H](O)[C@@H](N)Cc1ccccc1`, the GI50 was 14 µM in assay [1]; 18 µM in assay [2]; 16 µM in [3]; 17 µM in assay [4]; 12 µM in assay [5]. The Activity in assay [6] turned out to be 95%; in [7], 88%; in assay [8] it was 93%; in assay [9], 27%; in [10], 100%; in [11], 96%. Also, the Activity in assay [12] was 71%; in [13], 70%; in assay [14], 100%.

Consider `CCCCCCCCCCCCCCC[C@@H](O)[C@H](C)N`, for which the GI50 in assay [1] worked out at 2.3 µM; in assay [2], 2.6 µM; in assay [3], 1.3 µM; in [4] it was 0.9 µM; in [5], 0.7 µM. Also, the Activity in assay [6] was 100%; in assay [7], 100%; in assay [8], 100%; in [9], 60%; in assay [10], 98%; in [11], 100%. The Activity in assay [12] came to 100%; in [13], 87%; in assay [14], 98%.

Take `CCCCCCCCC[C@@H](O)[C@@H](N)[C@@H](C)O`: the 50% growth inhibitory concentration (GI50) in assay [1] worked out at 13 µM; in [2], 17 µM; in assay [3] it was 17 µM; in [4], 16 µM; in assay [5], 14 µM.

As to `CCCCCCCCC[C@@H](O)[C@H](C)N`, the GI50 in assay [1] is 6.6 µM; in assay [2] it was 9.2 µM; in assay [3], 9.5 µM; in assay [4], 12 µM; in [5], 17 µM.

As for `CCCCCCCCCCCCCCC[C@@H](O)[C@@H](N)CC(C)C`, the GI50 came out at 2.4 µM in assay [1]; 19 µM in [2]; 2.8 µM in assay [3]; 15 µM in assay [4]; 4.9 µM in [5]. Also, the Activity amounted to 93% in assay [6]; 91% in [7]; 89% in assay [8]; 48% in assay [9]; 98% in assay [10]; 94% in [11]. Besides, the Activity came out at 93% in [12], 84% in assay [13] and 100% in [14].

`CCCCCCCCCCCCCCC[C@@H](O)[C@@H](N)[C@@H](C)O`: the GI50 in assay [1] was 21 µM; in assay [2], 19 µM; in [3] it was 17 µM; in assay [4], 19 µM; in assay [5], 18 µM. Further, the Activity in [6] amounted to 100%; in assay [7], 100%; in assay [8] it was 90%; in [9], 43%; in assay [10] it was 100%; in assay [11], 87%. The Activity in assay [12] came out at 82%; in assay [13], 71%; in assay [14], 100%.

Turning to `COc1cc([C@@H]2c3cc4c(cc3[C@@H](O[C@@H]3O[C@@H]5CO[C@@H](C)O[C@H]5[C@H](O)[C@H]3O)[C@H]3COC(=O)[C@H]23)OCO4)cc(OC)c1O` [ETOPOSIDE], the GI50 in assay [1] worked out at 1.9 µM; in assay [2], 2 µM; in assay [3] it was 3 µM; in assay [4], 15 µM; in assay [5] it was 26 µM.

Regarding `CCCCCCCCCCCCCCC[C@@H](O)[C@@H](N)C(C)CC` (single isomer, unassigned), the GI50 is 2.4 µM in assay [1]; 20 µM in [2]; 3.4 µM in assay [3]; 17 µM in assay [4]; 13 µM in [5].

The values above are taken from ChEMBL document CHEMBL3421615, “Synthesis and identification of unprecedented selective inhibitors of CK1ε” (Eur J Med Chem, 2015).
